Publication PMC2801054 (Analytical biochemistry, 2009)

Key:
[1] = target: T1, endometase (matrilysin 2, MMP-26) (Homo sapiens, UniProt Q9NRE1); test: fluorogenic peptide hydrolysis; format: biochemical
T1 sequence (Q9NRE1 90-261): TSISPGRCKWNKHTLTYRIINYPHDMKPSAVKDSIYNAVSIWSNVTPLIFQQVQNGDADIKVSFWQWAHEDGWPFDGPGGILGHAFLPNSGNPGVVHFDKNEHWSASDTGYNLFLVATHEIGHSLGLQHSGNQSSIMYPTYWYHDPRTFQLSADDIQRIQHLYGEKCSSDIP
Outline: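 MMP-26 was refolded from urea-solubilized insoluble protein by dialysis and was partially auto-activated. Active enzyme concentration was set by GM6001 titration. Final conditions were 1 nM active enzyme, 1 μM Mca-PLGLDpa-AR-NH₂, and test compound at 0.001–9 mM in 50 mM HEPES pH 7.5, 0.2 M NaCl, 10 mM CaCl₂ at 25 °C. Fluorescence was read at ex 328/em 393 nm, with maximum signal set as 100% activity.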

[2] = target: T1, endometase (matrilysin 2, MMP-26); test: active-site titration, fluorogenic peptide hydrolysis, Morrison fit; format: biochemical; conditions: 50 mM HEPES pH 7.5, 0.2 M NaCl, 10 mM CaCl2, 0.01 % Brij-35, 25 °C, 20 min preincubation

| IC50 [1] [µM] | SMILES | active-site titration, fluorogenic peptide hydrolysis, Morrison fit [2] |
| --- | --- | --- |
| 110 | CCCCCCCCCCCCOS(=O)(=O)O [SDS] | – |
| 79 | CCCCCCCCCCCCCC[N+](C)(C)C [TTAB] | – |
| – | CNC(=O)[C@H](Cc1c[nH]c2ccccc12)NC(=O)[C@@H](CC(=O)NO)CC(C)C [GM6001] | Titration of active MMP-26 with GM6001, a potent and broad-spectrum MMP inhibitor |
